# Assay results: ChEMBL document CHEMBL4665779, “Novel 2-Substituted 3-Hydroxy-1,6-dimethylpyridin-4(1H)-ones as Dual-Acting Biofilm Inhibitors of Pseudomonas aeruginosa” (J Med Chem, 2020)
# Activity calls are given as the source filed them. The rule behind the calls is not given here.
# Experiments:
# Pseudomonas aeruginosa [1] = test: Inhibition of biofilm formation in multidrug resistant Pseudomonas aeruginosa FB at 5 uM relative to control; format: functional
# Pseudomonas aeruginosa [2] = test: Inhibition of biofilm formation in multidrug resistant Pseudomonas aeruginosa 1129 at 20 uM relative to control; format: functional
# Pseudomonas aeruginosa [3] = test: Inhibition of biofilm formation in multidrug resistant Pseudomonas aeruginosa 1121 at 1.25 uM relative to control; format: functional
# Pseudomonas aeruginosa [4] = test: Inhibition of biofilm formation in multidrug resistant Pseudomonas aeruginosa 1121 at 5 uM relative to control; format: functional
# Pseudomonas aeruginosa [5] = test: Inhibition of biofilm formation in multidrug resistant Pseudomonas aeruginosa 1121 at 20 uM relative to control; format: functional
# Pseudomonas aeruginosa [6] = test: Inhibition of biofilm formation in multidrug resistant Pseudomonas aeruginosa 1121 at 10 uM relative to control; format: functional
# L02 = test: Cytotoxicity against human L02 cells assessed as reduction in cell viability up to 50 uM after 16 hrs by MTT assay; format: cell-based; details: l02, 16 h
# How it was run: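 Vero or LO2 cells were seeded at 5000–15000 cells/well for 16 h, PBS-washed, then exposed to compound in DMEM at 37 °C and 5% CO2 for 16 h. MTT (20 μL of 5 mg/mL) was added for 3 h, and formazan was dissolved in DMSO and read at 570 nm. Triplicate; mean ± SD.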
# [7] = Inhibition of GFP (unknown origin) at 1.25 to 20 uM by measuring fluorescence intensity every 15 mins for 12 hrs by microtiter plate reader assay; details: dose microM 1.25-20, time 12.0 hrs
# How it was run: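 PAO1-gfp, PAO1-lasB-gfp, PAO1-rhlA-gfp or PAO1-pqsA-gfp reporters were grown overnight in LB, then diluted in ABTGC medium to OD600 0.02, with compound at 1.25–20 μM. Controls were 0.1% DMSO and a blank. OD600 and GFP fluorescence (ex 485/em 535 nm) were read every 15 min for at least 12 h at 37 °C; triplicate.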
# [8] = tested on: Pseudomonas aeruginosa PA14; test: Inhibition of quorum sensing system PQS in Pseudomonas aeruginosa PA14 assessed as reduction in pyocyanin production measured after 48 hrs; details: dose microM 1.25-20, time 48.0 hrs
# How it was run: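 PA14 culture standardized to OD600 0.05 was diluted 100-fold in LB and grown 48 h at 37 °C with shaking, with compound at 1.25–20 μM. Cleared supernatant was extracted with chloroform (4:1), then back-extracted into 0.2 M HCl. A520 was read and normalized to final OD600.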
# [9] = tested on: Pseudomonas aeruginosa PAO1; test: Induction of iron chelation in Pseudomonas aeruginosa PAO1 assessed as increase in intracellular pyochelin level at 1.25 to 20 uM in presence of 50 uM FeCl3 by fluorescence microplate reader assay; format: cell-based; details: dose microM 1.25-20
# How it was run: (§1)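 PAO1 overnight LB culture was diluted in ABTGC medium to OD600 0.02 ([…]), with compound at 0–20 μM, in medium containing 10 or 50 μM FeCl3. Plates were kept at 37 °C in a plate reader recording OD600, pyoverdine fluorescence (ex 400/em 447 nm) and pyochelin fluorescence (ex 350/em 430 nm). Triplicate.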
# [10] = tested on: Pseudomonas aeruginosa PAO1; test: Induction of iron chelation in Pseudomonas aeruginosa PAO1 assessed as increase in intracellular pyoverdin level at 1.25 to 20 uM in presence of 50 uM FeCl3 by fluorescence microplate reader assay; format: cell-based; details: dose microM 1.25-20; how it was run: as §1
# [11] = tested on: Pseudomonas aeruginosa PAO1; test: Induction of iron chelation in Pseudomonas aeruginosa PAO1 assessed as increase in intracellular pyoverdin level in presence of 10 uM FeCl3 by fluorescence microplate reader assay; format: cell-based; details: dose microM 1.25-20; how it was run: as §1
# [12] = tested on: Pseudomonas aeruginosa PAO1; test: Induction of iron chelation in Pseudomonas aeruginosa PAO1 assessed as increase in iron deficiency by measuring change in total ferric ion concentration at 20 uM by inductively coupled plasma mass spectrometry (reference value: 1.91 +/- 0.8 uM)
# [13] = tested on: Pseudomonas aeruginosa PAO1; test: Induction of iron chelation in Pseudomonas aeruginosa PAO1 assessed as increase in iron deficiency by measuring change in total ferric ion concentration at 2.5 uM by inductively coupled plasma mass spectrometry (reference value: 1.91 +/- 0.8 uM)
# How it was run: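 PAO1 (OD600 0.05) was diluted 1:100 into ABTGC medium and grown 24 h at 37 °C with shaking, with compound; DFP at 20 μM was the reference. Pellets were washed twice in HEPES and lysed with lysozyme in 50 mM HEPES plus sonication for 30 min. Lysates were digested with 1 M nitric acid, centrifuged, and analysed by ICP-MS. Mean ± SD, triplicate.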
# [14] = Growth inhibition of Pseudomonas aeruginosa PAO1 at 1.25 to 20 uM measured after 10 hrs in ABTGC media; details: dose 1.25-20 µM
# Pseudomonas aeruginosa [15] = test: Antibiofilm activity against Pseudomonas aeruginosa PAO1 assessed as reduction in biofilm mass after 24 hrs by microtiter plate assay; format: functional, organism-based; details: dose microM 1.25-20, time 24.0 hrs
# How it was run: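 PAO1 (OD600 0.05) was cultured in ABTGC medium at 37 °C for 24 h with compound (1.25–20 μM for the dose series). Wells were PBS-washed three times, methanol-fixed for 30 min, air-dried, and stained with 0.1% crystal violet for 30 min. Stain was solubilized in 33% acetic acid and read at 570 nm. Compound stocks were […]. Run in triplicate.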
# [16] = Growth inhibition of Pseudomonas aeruginosa PAO1 at 512 uM by CLSI-based broth microdilution method
# How it was run: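 Broth microdilution following CLSI standards: two-fold serial dilutions were made in Mueller-Hinton broth and inoculated with P. aeruginosa to a final OD600 of 0.05. The top final concentration is printed as […].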
smiles,measurement,setting,value
CCCCCCC(=O)NCc1c(O)c(=O)cc(C)n1C,inhibition at 5 µM,Pseudomonas aeruginosa [1],3.57%
same,inhibition at 20 µM,Pseudomonas aeruginosa [2],40%
same,inhibition at 1.25 µM,Pseudomonas aeruginosa [3],11.8%
same,inhibition at 5 µM,Pseudomonas aeruginosa [4],10.6%
same,inhibition at 20 µM,Pseudomonas aeruginosa [5],23.2%
same,inhibition at 10 µM,Pseudomonas aeruginosa [6],4.41%
same,Activity,L02,Non-Toxic
same,inhibition,[7],inactive
same,inhibition,[8],Dose-dependent effect
same,Activity,[9],inactive
same,Activity,[10],inactive
same,Activity,[11],Dose-dependent effect
same,Activity,[12],0.88 µM
same,Activity,[13],1.56 µM
same,growth inhibition (GI),[14],Non-Toxic
same,Activity,Pseudomonas aeruginosa [15],Dose-dependent effect
same,growth inhibition (GI),[16],Non-Toxic
